Test [1] addresses Adenosine A2A receptor (Homo sapiens) (UniProt P29274). Description: Antagonist activity at human A2aR expressed in HEK293 cells assessed as inhibition of CGS-21680-induced cAMP production at 10 uM. Type of test: functional, cell-based. In short, it runs like this: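 Human A2AR was transiently expressed in HEK-293 cells, which were held 16 h serum-free with 1.5 U/mL ADA and used 48 h post-transfection. Cells were preincubated 10 min at 37 °C with 50 μM zardaverine, 10 mM MgCl2 and 1.5 U/mL ADA. Ligand at 10 μM was given alone, or 10 min before 200 nM CGS 21680 (10-15 min). cAMP was measured by [3H]cAMP assay, as % of CGS 21680 response; three independent experiments.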
A general note: Cyclic AMP is a second messenger, typically raised through Gs and lowered through Gi signalling.
Target sequence in this assay (P29274 whole entry, canonical isoform): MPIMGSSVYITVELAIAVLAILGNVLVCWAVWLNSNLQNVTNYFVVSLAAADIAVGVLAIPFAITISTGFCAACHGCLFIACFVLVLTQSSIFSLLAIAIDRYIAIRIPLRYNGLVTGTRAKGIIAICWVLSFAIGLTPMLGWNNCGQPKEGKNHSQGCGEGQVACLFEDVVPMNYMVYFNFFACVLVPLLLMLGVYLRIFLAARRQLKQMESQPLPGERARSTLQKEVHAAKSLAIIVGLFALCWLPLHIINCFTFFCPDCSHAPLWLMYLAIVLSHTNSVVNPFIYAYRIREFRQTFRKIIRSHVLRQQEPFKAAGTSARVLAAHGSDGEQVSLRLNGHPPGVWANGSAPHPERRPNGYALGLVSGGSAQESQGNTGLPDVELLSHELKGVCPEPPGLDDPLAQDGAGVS

Test [2] deals with Dopamine D2 receptor (Homo sapiens). As to the kind of experiment: Displacement of [3H]YM09151-2 from human A2aR/D2R (long isoform) heteromer expressed in mouse Ltk cells by scintillation counting.
In test [3] the target is Adenosine A2A receptor (Homo sapiens) (UniProt P29274). Description: Displacement of [3H]ZM241385 from human A2aR expressed in mouse Ltk cells at 1 uM by scintillation counting relative to control. The test is classed as cell-based. In a few lines: (§1)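 Mouse Ltk fibroblasts were transiently transfected with human A2AR, human D2R (long isoform) or both, and membranes were prepared 48 h later. Membranes were incubated 2 h at 25 °C in 50 mM Tris-HCl pH 7.4 with 10 mM MgCl2 and 2 U/mL ADA, plus 2.1 nM [3H]ZM241385 or 1.9 nM [3H]YM09151-2 and 1 μM test compound. Bound ligand was counted after filtration and expressed as % of specific binding without displacer; three independent experiments.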
Target sequence in this assay (P29274 whole entry, canonical isoform): as above

The nature of test [4]: Displacement of [3H]YM09151-2 from D2R (long isoform) dimer in lamb striatum membrane low affinity macroscopic equilibrium dissociation constant by scintillation counting. Type of test: cell membranes, Ovis aries. In short, it runs like this: (§2)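 Lamb striatal membranes (0.3-0.5 mg protein/mL) were incubated 2 h at 25 °C in 50 mM Tris-HCl pH 7.4 with 10 mM MgCl2 and 2 U/mL ADA. Radioligand was 2.1 nM [3H]ZM241385 (A2AR) or 0.9 nM [3H]YM09151-2 (D2R), against 11 competitor concentrations from 0.1 nM to 50 μM in triplicate. Nonspecific binding used 50 μM unlabeled radioligand. After GF/C filtration, counts were fitted to a two-state dimer model for KDB1 and KDB2; three experiments.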

The nature of test [5]: Displacement of [3H]ZM241385 from A2aR dimer in lamb striatum membrane assessed as high affinity macroscopic equilibrium dissociation constant by scintillation counting. Type of test: cell membranes, Ovis aries. In short, it runs like this:
as §2
In general terms: Loss of bound radioactivity is the signal in a displacement assay; it reports binding, not function.

The target in test [6] is Adenosine A2A receptor (Homo sapiens) (UniProt P29274). Description: Displacement of [3H]ZM241385 from human A2aR/D2R (long isoform) heteromer expressed in mouse Ltk cells by scintillation counting. The test is classed as cell-based. In a few lines: as §1
Target sequence in this assay (P29274 whole entry, canonical isoform): as above
Test [7] shares this target. As to the kind of experiment: Displacement of [3H]ZM241385 from human A2AR expressed in mouse Ltk cells at 1 uM by scintillation counting relative to control.
Target sequence in this assay (P29274 whole entry, looked up, canonical isoform): as the sequence (P29274 whole entry, canonical isoform) above
Test [8] addresses D(2) dopamine receptor (Homo sapiens) (UniProt P14416). Description: Agonist activity at human D2R receptor expressed In HEK293 cells assessed as decrease in forskolin-induced cAMP level at 10 uM. The test is classed as functional, cell-based. Further details: scale not given: the % may be the effect or the level left. In a few lines:
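HEK-293 cells transiently transfected with human D2R (long isoform) were kept 16 h in serum-free medium, then used 48 h after transfection. Cells were preincubated 10 min at 37 °C with 50 μM zardaverine in serum-free medium with 10 mM MgCl2. Test ligand at 10 μM was added, then 10 μM forskolin for 15 min. Cells were extracted with HClO4 and cAMP was measured by [3H]cAMP assay, as % of forskolin-induced level; three independent experiments.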

Test [9] deals with Adenosine A2A receptor (Homo sapiens) (UniProt P29274). As to the kind of experiment: Agonist activity at human A2aR expressed in HEK293 cells assessed as cAMP accumulation at 10 uM.
Target sequence in this assay (P29274 whole entry, canonical isoform): as above
The nature of test [10]: Displacement of [3H]YM09151-2 from D2R (long isoform) dimer in lamb striatum membrane high affinity macroscopic equilibrium dissociation constant by scintillation counting. Type of test: cell membranes, Ovis aries. In a few lines: as §2
For test [11], the target named is D(2) dopamine receptor (Homo sapiens) (UniProt P14416). As to the kind of experiment: Displacement of [3H]YM09151-2 from human D2R expressed in mouse Ltk cells by scintillation counting relative to control. Type of test: cell-based. In short, it runs like this:
as §1

For test [12], the target named is Adenosine A2A receptor (Homo sapiens) (UniProt P29274). Description: Displacement of [3H]ZM241385 from human A2aR/D2R (long isoform) coexpressed in mouse Ltk cells by scintillation counting. Type of test: cell-based. In short, it runs like this:
as §1
Target sequence in this assay (P29274 whole entry, canonical isoform): as above

Structures are written as SMILES. Active and inactive are the calls of the source. No cut-off for these calls is given here.

Chain of D(2) dopamine receptor (Homo sapiens) (P14416 whole entry, canonical isoform): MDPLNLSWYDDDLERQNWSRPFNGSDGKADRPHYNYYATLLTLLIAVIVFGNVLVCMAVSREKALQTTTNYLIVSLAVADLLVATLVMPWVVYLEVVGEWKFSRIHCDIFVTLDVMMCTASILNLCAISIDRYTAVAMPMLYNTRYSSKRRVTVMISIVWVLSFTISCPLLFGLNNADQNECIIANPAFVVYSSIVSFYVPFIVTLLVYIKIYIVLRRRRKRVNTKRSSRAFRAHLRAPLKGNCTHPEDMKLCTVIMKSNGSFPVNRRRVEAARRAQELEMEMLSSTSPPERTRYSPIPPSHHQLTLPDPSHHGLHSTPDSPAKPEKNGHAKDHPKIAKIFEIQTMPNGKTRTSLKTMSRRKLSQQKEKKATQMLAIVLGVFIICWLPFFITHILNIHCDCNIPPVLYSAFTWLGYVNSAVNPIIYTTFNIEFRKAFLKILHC

In general, Ki refers to the dissociation constant of the complex between target and ligand, obtained from inhibition or displacement. `CCCN(CCc1ccc(NC(=O)CCC(N)C(=O)NCCCCC(NC(=O)CCC(=O)NCCOCCOCCNC(=O)CCC(=O)NCCOCCOCCNC(=O)CCC(=O)NCCOCCOCCNC(=O)C(CCCCNC(=O)C(N)CCCCNC(=O)COc2ccc(-c3nc4c([nH]3)c(=O)n(CCC)c(=O)n4CCC)cc2)NC(C)=O)C(N)=O)cc1)C1CCc2c(O)cccc2C1` (centres undefined): the outcome in test [1], in test [2], in test [3], in test [6], in [7] and in test [12] was Active. The Ki in test [4] was 0.5 µM; in test [5], 0.05 µM; in test [10], 0.0018 µM. Besides, in test [8], the Activity stood at 78%. The result in [9] and in test [11] was inactive.
`CCCN(CCc1ccc(NC(=O)CCC(N)C(=O)NCCCCC(NC(=O)CCC(=O)NCCOCCOCCNC(=O)C(CCCCNC(=O)C(N)CCCCNC(=O)COc2ccc(-c3nc4c([nH]3)c(=O)n(CCC)c(=O)n4CCC)cc2)NC(C)=O)C(N)=O)cc1)C1CCc2c(O)cccc2C1` (centres undefined): the result in test [1], in test [2], in test [3], in test [6], in test [7] and in [12] was Active. Besides, the results for the Ki in [4], in test [5] and in test [10] were 7 µM, 0.059 µM and 0.0011 µM, respectively. In addition, the Activity in test [8] stood at 87%. Moreover, the outcome in test [9] and in test [11] was inactive.

The values above are taken from ChEMBL document CHEMBL1153525, “Adenosine A2A receptor-antagonist/dopamine D2 receptor-agonist bivalent ligands as pharmacological tools to detect A2A-D2 receptor heteromers” (J Med Chem, 2009).
